This passage reports inhibition and fold change (FC) results from ChEMBL document CHEMBL5653631, “A Potent and Selective ULK1 Inhibitor Suppresses Autophagy and Sensitizes Cancer Cells to Nutrient Stress” (iScience, 2018).

Assay [1] deals with Non-receptor tyrosine-protein kinase TYK2 (Homo sapiens) (UniProt P29597). Nature of the assay: Inhibition of human recombinant TYK2 at 15 nM in presence of ATP by radiometric assay relative to control.
The target in assay [2] is Cyclin-dependent kinase 5 (Homo sapiens) (UniProt Q00535). Nature of the assay: Inhibition of human recombinant CDK5 at 15 nM related to control ULK1.
For assay [3], the target named is Cyclin-dependent kinase 1 (Homo sapiens) (UniProt P06493). Nature of the assay: Inhibition of human recombinant CDC2 at 15 nM related to control ULK1.
For assay [4], the target named is T1, Serine/threonine-protein kinase BRSK1 (Homo sapiens) (UniProt Q8TDC3).
T1 sequence (whole entry): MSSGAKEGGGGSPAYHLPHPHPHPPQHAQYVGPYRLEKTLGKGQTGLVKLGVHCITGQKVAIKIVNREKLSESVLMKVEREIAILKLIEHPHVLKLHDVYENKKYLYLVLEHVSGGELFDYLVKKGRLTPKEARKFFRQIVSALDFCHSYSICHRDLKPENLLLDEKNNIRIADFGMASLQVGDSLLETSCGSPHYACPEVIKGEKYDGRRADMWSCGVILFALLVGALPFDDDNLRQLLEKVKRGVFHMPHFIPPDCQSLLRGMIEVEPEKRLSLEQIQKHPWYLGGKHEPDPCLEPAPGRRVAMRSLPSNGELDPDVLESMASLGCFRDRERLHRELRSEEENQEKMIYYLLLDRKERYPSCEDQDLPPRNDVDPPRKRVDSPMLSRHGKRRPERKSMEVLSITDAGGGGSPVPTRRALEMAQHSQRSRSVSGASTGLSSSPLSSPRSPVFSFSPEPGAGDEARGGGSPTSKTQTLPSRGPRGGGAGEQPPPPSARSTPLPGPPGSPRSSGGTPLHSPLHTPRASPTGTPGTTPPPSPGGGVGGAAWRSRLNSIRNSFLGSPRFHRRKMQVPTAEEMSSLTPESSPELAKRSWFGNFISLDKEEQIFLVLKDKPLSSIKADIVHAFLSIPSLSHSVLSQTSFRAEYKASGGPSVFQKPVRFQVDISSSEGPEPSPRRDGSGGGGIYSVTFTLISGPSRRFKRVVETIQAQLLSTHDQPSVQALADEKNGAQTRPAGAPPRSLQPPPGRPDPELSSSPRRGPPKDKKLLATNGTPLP
The assay can be described thus: Inhibition of human recombinant BRSK1 at 15 nM in presence of ATP by radiometric assay relative to control. The procedure, abridged:
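Part of a radiometric in vitro activity panel of 327 recombinant human kinases. Each kinase was tested in duplicate at one inhibitor concentration. Activity remaining was expressed as a percentage of the vehicle control, and percent inhibition was taken as 100 minus that value.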

In assay [5] the target is T2, Mitogen-activated protein kinase kinase kinase 7 (Homo sapiens) (UniProt O43318).
T2 sequence (whole entry): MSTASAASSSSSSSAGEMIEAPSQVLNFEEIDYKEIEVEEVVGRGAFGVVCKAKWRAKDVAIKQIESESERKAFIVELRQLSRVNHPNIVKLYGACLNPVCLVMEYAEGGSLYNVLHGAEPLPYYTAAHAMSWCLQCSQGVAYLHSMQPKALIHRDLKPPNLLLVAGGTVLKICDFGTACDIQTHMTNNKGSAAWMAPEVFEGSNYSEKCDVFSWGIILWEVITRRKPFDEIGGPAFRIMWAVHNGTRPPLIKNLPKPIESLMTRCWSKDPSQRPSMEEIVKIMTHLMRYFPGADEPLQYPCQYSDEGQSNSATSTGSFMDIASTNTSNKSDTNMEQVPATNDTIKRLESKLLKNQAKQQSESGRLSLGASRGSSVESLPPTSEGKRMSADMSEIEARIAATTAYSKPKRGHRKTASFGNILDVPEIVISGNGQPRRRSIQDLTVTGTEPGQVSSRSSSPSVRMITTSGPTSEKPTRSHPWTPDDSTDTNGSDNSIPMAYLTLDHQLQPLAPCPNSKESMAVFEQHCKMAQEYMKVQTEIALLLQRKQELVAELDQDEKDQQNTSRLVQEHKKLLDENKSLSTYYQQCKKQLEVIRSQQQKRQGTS
The assay can be described thus: Inhibition of human recombinant TAK1 at 15 nM related to control ULK1.

The target of assay [6] is BDNF/NT-3 growth factors receptor (Homo sapiens) (UniProt Q16620). The assay can be described thus: Inhibition of human recombinant TRKB at 40 nM related to control ULK1.
The target in assay [7] is PAS domain-containing serine/threonine-protein kinase (Homo sapiens) (UniProt Q96RG2). Nature of the assay: Inhibition of human recombinant PASK at 40 nM related to control ULK1.
The target of assay [8] is Serine/threonine-protein kinase pim-2 (Homo sapiens) (UniProt Q9P1W9). Nature of the assay: Inhibition of human recombinant PIM2 at 40 nM related to control ULK1.
In assay [9] the target is T3, Serine/threonine-protein kinase Nek2 (Homo sapiens) (UniProt P51955).
T3 sequence (whole entry): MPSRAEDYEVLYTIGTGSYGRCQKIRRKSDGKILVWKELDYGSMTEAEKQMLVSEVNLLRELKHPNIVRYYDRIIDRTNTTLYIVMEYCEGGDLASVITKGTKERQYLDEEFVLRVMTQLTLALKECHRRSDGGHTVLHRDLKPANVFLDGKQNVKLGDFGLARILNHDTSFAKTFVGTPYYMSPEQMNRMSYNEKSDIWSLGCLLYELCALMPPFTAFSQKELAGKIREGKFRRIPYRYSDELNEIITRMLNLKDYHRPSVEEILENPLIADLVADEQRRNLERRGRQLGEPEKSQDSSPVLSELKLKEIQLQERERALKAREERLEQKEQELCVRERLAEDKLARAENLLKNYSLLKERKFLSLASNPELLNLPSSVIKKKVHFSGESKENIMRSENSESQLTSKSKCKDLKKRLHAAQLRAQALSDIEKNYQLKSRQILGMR
Nature of the assay: Inhibition of human recombinant NEK2 at 40 nM related to control ULK1.

Assay [10] has as its target Serine/threonine-protein kinase PLK3 (Homo sapiens) (UniProt Q9H4B4). Nature of the assay: Inhibition of human recombinant PLK3 at 500 nM in presence of ATP by radiometric assay relative to control.
Assay [11] has as its target Ribosomal protein S6 kinase alpha-4 (Homo sapiens) (UniProt O75676). The assay can be described thus: Inhibition of human recombinant MSK2 at 500 nM in presence of ATP by radiometric assay relative to control.
In assay [12] the target is Cyclin-dependent kinase 6 (Homo sapiens) (UniProt Q00534). Nature of the assay: Inhibition of human recombinant CDK6 at 500 nM in presence of ATP by radiometric assay relative to control.
For assay [13], the target named is Phosphorylase b kinase gamma catalytic chain, skeletal muscle/heart isoform (Homo sapiens) (UniProt Q16816). Nature of the assay: Inhibition of human recombinant PHKg1 at 500 nM in presence of ATP by radiometric assay relative to control.
In assay [14] the target is Ephrin type-A receptor 4 (Homo sapiens) (UniProt P54764). Nature of the assay: Inhibition of human recombinant EphA4 at 500 nM in presence of ATP by radiometric assay relative to control.
Assay [15] addresses Casein kinase I isoform gamma-3 (Homo sapiens) (UniProt Q9Y6M4). The assay can be described thus: Inhibition of human recombinant CK1g3 at 500 nM related to control ULK1.

Sequence of Cyclin-dependent kinase 1 (Homo sapiens) (P06493 whole entry, looked up): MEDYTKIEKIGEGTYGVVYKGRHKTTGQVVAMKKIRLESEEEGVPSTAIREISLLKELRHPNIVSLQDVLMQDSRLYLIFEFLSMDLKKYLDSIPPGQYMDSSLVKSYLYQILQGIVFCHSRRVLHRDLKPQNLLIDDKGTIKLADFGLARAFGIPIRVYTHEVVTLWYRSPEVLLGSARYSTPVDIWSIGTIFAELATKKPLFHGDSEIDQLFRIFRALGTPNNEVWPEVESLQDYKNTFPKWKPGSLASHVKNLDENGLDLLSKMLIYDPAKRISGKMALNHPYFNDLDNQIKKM
Sequence of PAS domain-containing serine/threonine-protein kinase (Homo sapiens) (Q96RG2 whole entry, the tested form may be a part): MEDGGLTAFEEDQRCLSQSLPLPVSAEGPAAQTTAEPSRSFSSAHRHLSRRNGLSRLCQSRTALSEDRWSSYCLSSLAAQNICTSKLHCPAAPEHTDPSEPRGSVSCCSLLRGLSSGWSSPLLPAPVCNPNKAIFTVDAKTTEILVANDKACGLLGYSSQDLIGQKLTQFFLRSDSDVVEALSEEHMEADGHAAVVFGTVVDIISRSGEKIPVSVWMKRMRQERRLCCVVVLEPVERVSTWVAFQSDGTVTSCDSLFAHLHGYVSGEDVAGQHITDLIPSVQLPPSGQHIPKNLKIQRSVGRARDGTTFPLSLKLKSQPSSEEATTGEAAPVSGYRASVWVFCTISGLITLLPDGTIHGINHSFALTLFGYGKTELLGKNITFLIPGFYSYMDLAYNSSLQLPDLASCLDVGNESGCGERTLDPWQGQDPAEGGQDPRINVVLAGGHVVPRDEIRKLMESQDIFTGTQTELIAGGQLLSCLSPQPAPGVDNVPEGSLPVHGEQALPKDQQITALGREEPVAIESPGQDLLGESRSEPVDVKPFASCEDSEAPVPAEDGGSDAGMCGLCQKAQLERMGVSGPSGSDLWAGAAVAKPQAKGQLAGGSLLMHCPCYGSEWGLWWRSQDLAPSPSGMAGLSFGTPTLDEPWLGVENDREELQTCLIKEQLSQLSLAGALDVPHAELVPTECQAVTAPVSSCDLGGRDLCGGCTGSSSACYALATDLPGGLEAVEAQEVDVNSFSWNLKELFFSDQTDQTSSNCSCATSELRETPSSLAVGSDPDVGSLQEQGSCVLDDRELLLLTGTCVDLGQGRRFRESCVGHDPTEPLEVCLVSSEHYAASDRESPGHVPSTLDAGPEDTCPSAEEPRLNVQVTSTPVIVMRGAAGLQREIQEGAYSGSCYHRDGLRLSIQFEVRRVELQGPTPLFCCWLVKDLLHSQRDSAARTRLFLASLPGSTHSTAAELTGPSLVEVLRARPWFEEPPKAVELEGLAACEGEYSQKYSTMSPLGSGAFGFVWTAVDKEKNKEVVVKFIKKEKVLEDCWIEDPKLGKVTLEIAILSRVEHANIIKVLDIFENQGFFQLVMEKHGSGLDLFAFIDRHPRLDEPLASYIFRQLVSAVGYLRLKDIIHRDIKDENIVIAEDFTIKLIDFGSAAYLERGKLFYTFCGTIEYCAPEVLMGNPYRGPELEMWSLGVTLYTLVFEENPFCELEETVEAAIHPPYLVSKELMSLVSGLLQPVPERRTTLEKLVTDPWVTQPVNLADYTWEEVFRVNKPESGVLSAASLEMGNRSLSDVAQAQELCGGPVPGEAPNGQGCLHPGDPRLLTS
Sequence of Cyclin-dependent kinase 6 (Homo sapiens) (Q00534 whole entry, canonical isoform): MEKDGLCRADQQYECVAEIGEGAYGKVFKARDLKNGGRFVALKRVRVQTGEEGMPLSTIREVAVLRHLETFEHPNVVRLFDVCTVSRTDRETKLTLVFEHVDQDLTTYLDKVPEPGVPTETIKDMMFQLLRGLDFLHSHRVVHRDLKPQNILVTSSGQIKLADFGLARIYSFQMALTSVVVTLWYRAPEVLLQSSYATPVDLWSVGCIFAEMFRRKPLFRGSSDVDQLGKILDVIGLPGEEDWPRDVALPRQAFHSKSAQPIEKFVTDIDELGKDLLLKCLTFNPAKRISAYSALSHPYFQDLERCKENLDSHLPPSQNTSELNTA
Sequence of Serine/threonine-protein kinase pim-2 (Homo sapiens) (Q9P1W9 whole entry, looked up): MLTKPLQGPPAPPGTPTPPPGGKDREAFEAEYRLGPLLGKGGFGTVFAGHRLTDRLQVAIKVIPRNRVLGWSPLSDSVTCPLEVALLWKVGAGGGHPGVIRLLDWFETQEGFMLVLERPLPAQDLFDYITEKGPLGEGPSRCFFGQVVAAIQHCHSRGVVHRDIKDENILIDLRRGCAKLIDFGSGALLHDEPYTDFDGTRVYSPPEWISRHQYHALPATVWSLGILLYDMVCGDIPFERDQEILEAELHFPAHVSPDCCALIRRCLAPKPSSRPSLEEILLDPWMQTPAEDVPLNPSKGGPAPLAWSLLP
Sequence of Ephrin type-A receptor 4 (Homo sapiens) (P54764 whole entry, canonical isoform): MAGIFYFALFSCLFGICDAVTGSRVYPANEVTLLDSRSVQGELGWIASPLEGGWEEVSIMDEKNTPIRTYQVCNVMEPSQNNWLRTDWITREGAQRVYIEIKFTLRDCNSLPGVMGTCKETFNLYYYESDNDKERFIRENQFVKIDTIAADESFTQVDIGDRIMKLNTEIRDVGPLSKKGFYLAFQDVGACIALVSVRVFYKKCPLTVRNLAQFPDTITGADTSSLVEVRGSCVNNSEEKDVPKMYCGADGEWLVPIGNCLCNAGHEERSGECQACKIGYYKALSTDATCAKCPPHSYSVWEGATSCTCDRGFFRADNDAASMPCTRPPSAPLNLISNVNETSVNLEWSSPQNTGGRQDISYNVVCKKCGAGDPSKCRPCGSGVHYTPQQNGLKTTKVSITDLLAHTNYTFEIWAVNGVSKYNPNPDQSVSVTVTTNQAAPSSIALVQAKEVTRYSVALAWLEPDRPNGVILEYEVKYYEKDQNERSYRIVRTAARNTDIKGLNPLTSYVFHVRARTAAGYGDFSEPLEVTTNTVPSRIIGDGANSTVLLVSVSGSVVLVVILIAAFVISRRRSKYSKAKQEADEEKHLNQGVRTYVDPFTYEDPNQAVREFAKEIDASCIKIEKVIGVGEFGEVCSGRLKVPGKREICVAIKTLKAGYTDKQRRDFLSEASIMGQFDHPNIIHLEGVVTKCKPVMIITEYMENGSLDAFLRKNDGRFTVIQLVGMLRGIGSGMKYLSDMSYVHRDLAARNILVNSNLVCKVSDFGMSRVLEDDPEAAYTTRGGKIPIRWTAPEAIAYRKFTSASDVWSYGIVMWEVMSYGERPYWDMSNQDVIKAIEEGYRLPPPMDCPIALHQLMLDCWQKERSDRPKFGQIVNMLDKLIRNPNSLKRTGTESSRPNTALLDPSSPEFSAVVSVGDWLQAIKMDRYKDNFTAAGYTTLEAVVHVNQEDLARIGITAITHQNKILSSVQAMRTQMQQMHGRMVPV
Sequence of BDNF/NT-3 growth factors receptor (Homo sapiens) (Q16620 32-822 limits assumed): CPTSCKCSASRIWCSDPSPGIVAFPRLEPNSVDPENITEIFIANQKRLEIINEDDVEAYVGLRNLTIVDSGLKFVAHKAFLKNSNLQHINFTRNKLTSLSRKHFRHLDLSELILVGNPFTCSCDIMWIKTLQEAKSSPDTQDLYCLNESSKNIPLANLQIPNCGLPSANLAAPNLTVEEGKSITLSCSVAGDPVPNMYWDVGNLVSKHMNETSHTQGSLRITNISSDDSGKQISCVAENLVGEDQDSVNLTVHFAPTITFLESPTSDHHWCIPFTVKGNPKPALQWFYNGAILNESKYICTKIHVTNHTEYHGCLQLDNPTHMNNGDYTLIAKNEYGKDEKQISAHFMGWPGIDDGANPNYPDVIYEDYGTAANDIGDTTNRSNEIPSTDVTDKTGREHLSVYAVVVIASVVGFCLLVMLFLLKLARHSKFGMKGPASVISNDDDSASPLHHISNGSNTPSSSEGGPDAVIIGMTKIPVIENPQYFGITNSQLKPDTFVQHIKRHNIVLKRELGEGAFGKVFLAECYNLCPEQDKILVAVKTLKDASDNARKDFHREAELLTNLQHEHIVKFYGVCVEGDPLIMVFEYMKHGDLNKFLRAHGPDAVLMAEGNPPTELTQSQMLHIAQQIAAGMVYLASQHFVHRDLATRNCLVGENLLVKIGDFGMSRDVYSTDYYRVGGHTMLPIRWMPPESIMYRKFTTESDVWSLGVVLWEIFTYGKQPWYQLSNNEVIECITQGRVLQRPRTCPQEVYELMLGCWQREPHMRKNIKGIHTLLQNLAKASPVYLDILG
Sequence of Ribosomal protein S6 kinase alpha-4 (Homo sapiens) (O75676 whole entry, looked up): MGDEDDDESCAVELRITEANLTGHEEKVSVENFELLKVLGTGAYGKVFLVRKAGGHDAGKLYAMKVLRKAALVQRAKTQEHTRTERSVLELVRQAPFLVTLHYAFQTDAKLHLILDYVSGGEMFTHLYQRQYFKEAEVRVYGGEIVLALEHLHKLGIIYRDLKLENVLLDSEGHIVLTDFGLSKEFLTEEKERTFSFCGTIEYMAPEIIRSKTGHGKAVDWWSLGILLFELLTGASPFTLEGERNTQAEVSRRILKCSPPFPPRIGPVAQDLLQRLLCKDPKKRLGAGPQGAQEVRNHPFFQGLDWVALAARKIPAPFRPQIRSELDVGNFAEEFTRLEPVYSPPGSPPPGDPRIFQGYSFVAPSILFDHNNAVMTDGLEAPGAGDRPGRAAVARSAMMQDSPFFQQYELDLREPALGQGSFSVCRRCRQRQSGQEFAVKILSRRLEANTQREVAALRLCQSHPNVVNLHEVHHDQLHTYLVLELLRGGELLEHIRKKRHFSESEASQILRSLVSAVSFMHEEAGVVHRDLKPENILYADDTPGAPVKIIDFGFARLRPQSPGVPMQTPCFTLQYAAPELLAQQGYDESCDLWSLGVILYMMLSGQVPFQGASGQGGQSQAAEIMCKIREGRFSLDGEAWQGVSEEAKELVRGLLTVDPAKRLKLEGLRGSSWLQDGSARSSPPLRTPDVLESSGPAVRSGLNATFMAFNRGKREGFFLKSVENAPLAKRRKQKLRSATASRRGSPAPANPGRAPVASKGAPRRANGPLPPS

Regarding `CC(C)[C@H](NC(=O)c1cc(-c2cnn3cc(-c4ccc(OCCN5CCCCC5)cc4)cnc23)cs1)C(F)(F)F`, the inhibition in [1] was 2%; in [4], 13%. The fold change (FC) in assay [2] was found to be 0.26; in assay [3], 0.27; in [5], 0.01.

In the case of `O=C(N[C@@H](C1CC1)C(F)(F)F)c1cc(-c2cnn3cc(-c4ccc(F)cc4)cnc23)cs1`, the fold change (FC) worked out at 0.26 in assay [6], 0.16 in [7], 0.04 in assay [8] and 0 in assay [9].

Consider `CNC(=O)c1ccccc1Oc1nc(Nc2cc(OC)c(OC)c(OC)c2)ncc1Br`, for which the inhibition stood at 0% in assay [10]; 0% in assay [11]; 0% in assay [12]; 23% in assay [13]; 15% in assay [14]. Also, the fold change (FC) in [15] stood at 0.

One may read the inhibition as the relative decrease from the control value, in per cent.
